# Screens from PubChem.
# RGS4 pot = RGS4 potentiators or activators, primary screen, cell-based, HEK293 M3R inducible RGS4, calcium flux; carbachol calcium flux Fluo4; hits give low values; B-score at 10 µM; actives 0.92% (n = 310,000); AID 463111, 2010;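 active = B-score of the integrated calcium signal more than 4 SD below the library mean, with starting fluorescence not abnormally high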;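 also: negative B-score means reduced calcium response which marks RGS4 activation or potentiation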
#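 Assay system: Inducible-RGS4 HEK293 cells carrying M3 receptor | Schedule: Compound preincubation 20 min at room temperature before agonist | Signal: Kinetic calcium fluorescence imaging with Fluo4-AM dye, 2 µM | Read-out basis: B score from integrated fluorescence ratio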
# MrgX1 agonist = agonists of human MrgX1 receptor, primary screen, HEK293 cells, Fluo-4 calcium flux. Fluo-4 calcium fluorescence, agonist mode; hits give high values. Mas-related G-protein coupled receptor member X1 (Homo sapiens), Q96LB2. B-score at 10 µM. AID 588627, 2011. actives 0.44% (n = 310,000);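 active = calcium response B-score plate-corrected fluorescence ratio at least 3 library SD, with starting fluorescence B-score inside 5 SD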
# Target sequence (Q96LB2 whole entry, looked up): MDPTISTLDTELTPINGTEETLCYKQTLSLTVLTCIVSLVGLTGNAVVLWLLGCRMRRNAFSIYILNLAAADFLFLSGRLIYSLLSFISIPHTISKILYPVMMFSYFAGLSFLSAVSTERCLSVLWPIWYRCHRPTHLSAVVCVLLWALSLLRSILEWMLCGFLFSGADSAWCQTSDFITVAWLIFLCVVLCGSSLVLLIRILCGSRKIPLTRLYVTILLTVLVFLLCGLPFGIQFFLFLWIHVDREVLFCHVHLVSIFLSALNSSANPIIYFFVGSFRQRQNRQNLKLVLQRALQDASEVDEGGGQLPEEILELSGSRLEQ
#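 Material – MrgX1-expressing HEK293 cells · Input – 15,000 cells seeded per well · Dosing – compound as first of three additions · Times – overnight seeding, then 1 h dark dye loading · Measured by – kinetic Fluo-4 NW fluorescence of intracellular calcium · Read-out – B-scored fluorescence response ratio · Benchmarks – positive and negative control wells on each plate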
# RGS4 block = RGS4 inhibitors, primary screen, cell-based, HEK293 M3R inducible RGS4, calcium flux; actives 0.45% (n = 310,000); B-score at 10 µM; Regulator of G-protein signaling 4 (Homo sapiens), P49798; Fluo-4 calcium flux; hits give high values; triggered by carbachol at its EC20;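 active = B-score, a plate-corrected calcium signal, over three deviations above library mean, with baseline fluorescence within five deviations of library mean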;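 also: RGS4 expression induced by doxycycline in cells with stable M3 receptor; B-score is computed from the integrated fluorescence ratio over baseline after carbachol; higher B-score means a larger calcium signal and so more RGS4 inhibition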
# Target sequence (P49798 whole entry, looked up): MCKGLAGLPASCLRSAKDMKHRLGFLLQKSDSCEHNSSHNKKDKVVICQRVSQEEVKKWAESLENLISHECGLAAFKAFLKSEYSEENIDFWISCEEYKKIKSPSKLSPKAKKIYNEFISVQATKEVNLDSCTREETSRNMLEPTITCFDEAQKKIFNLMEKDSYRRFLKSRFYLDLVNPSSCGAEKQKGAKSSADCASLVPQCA
# MrgX1 antagonist = antagonists of human MrgX1 receptor, primary screen, HEK293 cells, Fluo-4 calcium flux. Mas-related G-protein coupled receptor member X1 (Homo sapiens), Q96LB2. B-score at 10 µM. BAM8-22 antagonism; hits give low values. actives 1.3% (n = 310,000);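 active = calcium-response B-score plate-corrected more than 3 library SD below zero, starting fluorescence within 5 deviations, no agonist response on first addition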;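 also: peak minus trough fluorescence over baseline after final BAM8-22 challenge near maximal dose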
# MrgX1 allo act = positive allosteric modulators of MrgX1, primary screen, HEK293 cells, Fluo-4 calcium flux. Mas-related G-protein coupled receptor member X1 (Homo sapiens), Q96LB2. FDSS; hits give high values. B-score at 10 µM. actives 0.63% (n = 310,000). AID 588675, 2011;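 active = plate-corrected calcium response at least 3 library SD above typical, normal starting fluorescence, not activating the receptor alone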;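 also: compound read alongside a low EC10 to EC30 dose of BAM8-22 agonist; peak minus trough fluorescence over baseline measured at the second addition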
# * marks the source's active call; other numbers are inactive results; i = inactive; / = not tested or not shown. Rows were chosen to be rich in hits. Some 3.5% of all compounds tested hit in one or more screens of this group.
SMILES,RGS4 pot,MrgX1 agonist,RGS4 block,MrgX1 antagonist,MrgX1 allo act
COc1ccc(OC)c(S(=O)(=O)N2CCCC(C(=O)NCc3ccncc3)C2)c1 (centres undefined),i,i,i,i,i
COc1ccc(Cl)cc1NC(=O)CN(C)C(=O)Cc1ccc2c(c1)CCC2,i,i,i,i,i
CC(=O)OCCNc1cc(SCc2ccco2)c2nonc2c1[N+](=O)[O-],i,i,i,i,i
CCNc1cc(N2CCN(S(=O)(=O)c3ccc4c(c3)CCCC4)CC2)ccc1[N+](=O)[O-],i,i,i,-7.5*,i
Cc1nc2c(cc(Oc3ccc(S(=O)(=O)N4CCOCC4)cn3)c3ccsc32)s1,i,i,i,i,i
Cc1ccc(SCc2c(-c3ccccc3)nn(C)c2Cl)cc1,i,i,i,i,i
CCCCn1c(NC(=O)c2ccc(F)cc2)c(C#N)c2nc3ccccc3nc21,i,54*,i,i,i
O=S(=O)(CCSc1nc2ccccc2s1)c1nc2ccccc2s1,-7.4*,i,i,i,i
CCCCC1=CC2=CC(=O)C(C)(OC(=O)CC)C(=O)C2=CN1CCc1ccccn1 (centres undefined),i,i,i,i,i
COc1ccc(C2CC(c3ccccc3OC(=O)/C=C/c3ccccc3)=NN2C(C)=O)cc1 (centres undefined),i,i,i,i,i
CC(C)Cn1cnc2c(c(-c3ccccc3)c(-c3ccccc3)n2Cc2ccco2)c1=N,-11*,i,i,i,i
O=C(Nc1ccccc1Cc1ccccc1)c1oc2ccccc2c1COc1ccccc1,i,i,i,-5.5*,i
Cn1cc(Br)c(C(=O)N/N=C/c2cc3ccccc3nc2Cl)n1,i,i,i,i,i
Cc1cc(C)cc(N(C(=O)Cc2cccs2)C(C(=O)NC2CCCCC2)c2ccccn2)c1 (centres undefined),i,i,i,i,i
CCCn1c(N2CCN(C(=O)Nc3ccccc3)CC2)nc2ccccc21,i,i,i,i,i
Cc1cccc(Cn2cccc2/C=C2/C(=N)N3C=CSC3=NC2=O)c1,i,i,i,i,i
O=C(NCc1ccccc1)c1ccc2c(=O)n3c(nc2c1)CCCCC3,i,i,i,i,i
COc1ccc(-c2csc(Nc3ccccn3)n2)cc1OC,i,i,i,i,i
COc1cccc(CN2CCN(S(=O)(=O)c3ccccc3)CC2)c1OC,i,i,i,i,i
CC(C)N(C(=O)c1nn(C)c2c1CSc1ccccc1-2)C1CCCCC1,i,i,i,i,15*
CCCCc1nc2ccccc2c(=O)n1NC(=O)c1c(O)c2ccccc2n(C)c1=O,i,i,i,-5.8*,i
Nc1nc(N2CCCCC2)nc2ccccc12,-7.2*,i,i,i,i
CCCCCCc1nc2ccccc2c(=O)n1N,i,i,i,i,9.1*
O=[N+]([O-])c1ccc2nc(NS(=O)(=O)c3ccc(Cl)cc3)sc2c1,i,i,i,i,11*
Cc1ccc(C)c(S(=O)(=O)C(C#N)c2nc3ccccc3nc2N2CCCC2)c1 (centres undefined),i,i,i,i,i
SMILES,RGS4 pot,MrgX1 agonist,RGS4 block,MrgX1 antagonist,MrgX1 allo act
COc1ccc2c(c1)C=C(CN1CCN(C3CCCC3)C(CCO)C1)CO2 (centres undefined),-7*,i,i,i,i
Cc1ccc(S(=O)(=O)N2CCCC2)cc1C(=O)N1CCC(C)CC1,i,i,i,i,i
O=C(Nc1scc(-c2ccccc2)c1C(=O)O)c1ccco1,i,i,i,i,i
NC(CCCCc1ccccc1)c1cccc2ccccc12 (centres undefined),i,61*,i,i,i
CC(C)c1[nH]nc2c1C(Cc1ccccc1)C(C#N)=C(N)O2 (centres undefined),-7.6*,i,i,i,i
C=CCN1C(c2cccc(C(F)(F)F)c2)=CS/C1=C(/C#N)c1nnc(N2CCOCC2)n1-c1ccccc1,i,45*,i,i,i
Cc1nn(C(=O)N2CCOCC2)c(C)c1CN1C(=O)c2ccccc2C1=O,i,i,i,i,i
O=C(NNC(=S)NC(=O)c1cccc([N+](=O)[O-])c1)c1ccc(Br)cc1,-8.3*,93*,i,i,i
COc1ccc(NC(=O)COc2coc(CN3CCN(c4ccccc4)CC3)cc2=O)cc1,i,i,i,-5.7*,i
CN(C)S(=O)(=O)c1cccc(NC(=O)COC(=O)/C=C/c2ccc([N+](=O)[O-])cc2)c1,i,i,i,i,i
C=CCN1C(=O)S/C(=C/c2ccc(Sc3nc4ccccc4[nH]3)o2)C1=O,i,i,i,-6.8*,i
CCc1ccc(CNC(=O)c2cc3c(C)nc4ccccc4c3o2)cc1,i,i,i,i,i
CCN1CCCC1CNC(=O)c1ccc(Sc2ccc(F)cc2)c([N+](=O)[O-])c1 (centres undefined),-9.9*,i,i,i,i
COc1cc(/C=C2\C(=N)N3N=C(C(C)C)SC3=NC2=O)ccc1OCCOc1ccc(NC(C)=O)cc1,i,i,i,i,14*
COc1ccc(OC)c(C2CC(=O)N3CN(c4ccc(C)c(Cl)c4)CSC3=C2C#N)c1 (centres undefined),i,i,i,i,i
CC(C)c1ccccc1NC(=S)NC(C)c1ccccc1 (centres undefined),i,i,i,i,i
Cc1cc(C)n2nc(C)c(-c3ccccc3)c2n1,i,i,i,i,i
CCO[C@@H]1OC(C(=O)NCc2ccccc2)=C[C@H](c2coc3ccccc3c2=O)[C@H]1CCCO,i,i,i,-5.9*,i
Cc1ccccc1CS(=O)(=O)c1nnc([C@H](CC(C)C)NC(=O)OC(C)(C)C)o1,i,33*,i,i,i
Cc1cc(C)n2nc(C(=O)N/N=C/c3cn(C)nc3C)nc2n1,i,i,i,i,i
CCc1ccc2nc(N(CCCN(C)C)C(=O)c3ccc(S(=O)(=O)N4CCCC4)cc3)sc2c1,-11*,i,i,i,i
Cc1onc(-c2ccccc2)c1C(=O)N1CCN(c2ccc([N+](=O)[O-])cc2)CC1,i,i,i,i,i
N#C/C(=C\c1ccc[nH]1)C(=O)NCC1CCCO1 (centres undefined),i,i,i,i,7.8*
